Laboratory results as given in article PMC10825549 (JID Innovations, 2023).

Tests used:
[1] = molecular target: Jak2 (Homo sapiens, UniProt O60674); test: Inhibition of catalytic domain activity, Jak2; assay type: biochemical
How it was run: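 Z′-LYTE biochemical kinase assay run by the vendor per manufacturer's protocol. Each kinase plate carried 0%/100% phosphorylation and 0%/100% inhibition controls. Development-reaction and compound-fluorescence interference controls at each compound concentration. n = 1 per kinase.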

[2] = molecular target: Aurora A (Homo sapiens, UniProt O14965); test: IC50 for kinases of potential cross-over; assay type: biochemical
[3] = molecular target: KDR (VEGFR2) (Homo sapiens, UniProt P35968); test: IC50 for kinases of potential cross-over; assay type: biochemical
[4] = molecular target: TXK (Homo sapiens, UniProt P42681); test: IC50 for kinases of potential cross-over; assay type: biochemical
Chain of TXK (P42681 whole entry): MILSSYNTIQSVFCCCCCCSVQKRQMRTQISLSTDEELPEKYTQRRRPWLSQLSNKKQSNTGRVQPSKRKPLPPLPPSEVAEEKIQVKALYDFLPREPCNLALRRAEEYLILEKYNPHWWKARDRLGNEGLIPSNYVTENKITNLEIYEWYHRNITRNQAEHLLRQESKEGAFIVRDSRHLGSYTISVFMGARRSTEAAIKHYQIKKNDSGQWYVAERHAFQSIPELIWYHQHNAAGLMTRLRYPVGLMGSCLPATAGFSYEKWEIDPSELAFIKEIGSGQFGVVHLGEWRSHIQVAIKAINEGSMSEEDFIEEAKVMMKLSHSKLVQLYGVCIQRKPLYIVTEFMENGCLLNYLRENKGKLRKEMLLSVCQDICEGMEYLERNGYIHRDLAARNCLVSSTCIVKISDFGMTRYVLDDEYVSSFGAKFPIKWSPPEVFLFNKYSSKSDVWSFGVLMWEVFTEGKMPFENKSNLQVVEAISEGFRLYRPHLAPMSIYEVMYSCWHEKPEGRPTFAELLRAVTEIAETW

[5] = molecular target: HPK1 (MAP4K1) (Homo sapiens, UniProt Q92918); test: IC50 for kinases of potential cross-over; assay type: biochemical
[6] = molecular target: MKNK1/MNK1 (Homo sapiens, UniProt Q9BUB5); test: IC50 for kinases of potential cross-over; assay type: biochemical
Chain of MKNK1/MNK1 (Q9BUB5 whole entry): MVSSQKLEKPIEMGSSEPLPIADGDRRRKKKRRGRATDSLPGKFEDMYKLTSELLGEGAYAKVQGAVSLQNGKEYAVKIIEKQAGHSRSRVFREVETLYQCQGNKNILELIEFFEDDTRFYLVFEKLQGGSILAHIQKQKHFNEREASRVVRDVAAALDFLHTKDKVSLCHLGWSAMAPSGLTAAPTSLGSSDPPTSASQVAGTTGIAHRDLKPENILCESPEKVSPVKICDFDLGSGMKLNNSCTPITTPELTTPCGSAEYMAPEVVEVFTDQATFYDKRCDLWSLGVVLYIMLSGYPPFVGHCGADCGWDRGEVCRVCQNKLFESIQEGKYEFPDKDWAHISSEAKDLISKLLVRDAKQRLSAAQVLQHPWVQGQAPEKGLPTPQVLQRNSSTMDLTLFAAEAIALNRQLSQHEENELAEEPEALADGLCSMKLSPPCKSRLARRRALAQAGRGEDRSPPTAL

[7] = molecular target: RSK2 (Homo sapiens, UniProt P51812); test: IC50 for kinases of potential cross-over; assay type: biochemical
[8] = molecular target: FLT4 (VEGFR3) (Homo sapiens, UniProt P35916); test: IC50 for kinases of potential cross-over; assay type: biochemical
Chain of FLT4 (VEGFR3) (P35916 25-1363): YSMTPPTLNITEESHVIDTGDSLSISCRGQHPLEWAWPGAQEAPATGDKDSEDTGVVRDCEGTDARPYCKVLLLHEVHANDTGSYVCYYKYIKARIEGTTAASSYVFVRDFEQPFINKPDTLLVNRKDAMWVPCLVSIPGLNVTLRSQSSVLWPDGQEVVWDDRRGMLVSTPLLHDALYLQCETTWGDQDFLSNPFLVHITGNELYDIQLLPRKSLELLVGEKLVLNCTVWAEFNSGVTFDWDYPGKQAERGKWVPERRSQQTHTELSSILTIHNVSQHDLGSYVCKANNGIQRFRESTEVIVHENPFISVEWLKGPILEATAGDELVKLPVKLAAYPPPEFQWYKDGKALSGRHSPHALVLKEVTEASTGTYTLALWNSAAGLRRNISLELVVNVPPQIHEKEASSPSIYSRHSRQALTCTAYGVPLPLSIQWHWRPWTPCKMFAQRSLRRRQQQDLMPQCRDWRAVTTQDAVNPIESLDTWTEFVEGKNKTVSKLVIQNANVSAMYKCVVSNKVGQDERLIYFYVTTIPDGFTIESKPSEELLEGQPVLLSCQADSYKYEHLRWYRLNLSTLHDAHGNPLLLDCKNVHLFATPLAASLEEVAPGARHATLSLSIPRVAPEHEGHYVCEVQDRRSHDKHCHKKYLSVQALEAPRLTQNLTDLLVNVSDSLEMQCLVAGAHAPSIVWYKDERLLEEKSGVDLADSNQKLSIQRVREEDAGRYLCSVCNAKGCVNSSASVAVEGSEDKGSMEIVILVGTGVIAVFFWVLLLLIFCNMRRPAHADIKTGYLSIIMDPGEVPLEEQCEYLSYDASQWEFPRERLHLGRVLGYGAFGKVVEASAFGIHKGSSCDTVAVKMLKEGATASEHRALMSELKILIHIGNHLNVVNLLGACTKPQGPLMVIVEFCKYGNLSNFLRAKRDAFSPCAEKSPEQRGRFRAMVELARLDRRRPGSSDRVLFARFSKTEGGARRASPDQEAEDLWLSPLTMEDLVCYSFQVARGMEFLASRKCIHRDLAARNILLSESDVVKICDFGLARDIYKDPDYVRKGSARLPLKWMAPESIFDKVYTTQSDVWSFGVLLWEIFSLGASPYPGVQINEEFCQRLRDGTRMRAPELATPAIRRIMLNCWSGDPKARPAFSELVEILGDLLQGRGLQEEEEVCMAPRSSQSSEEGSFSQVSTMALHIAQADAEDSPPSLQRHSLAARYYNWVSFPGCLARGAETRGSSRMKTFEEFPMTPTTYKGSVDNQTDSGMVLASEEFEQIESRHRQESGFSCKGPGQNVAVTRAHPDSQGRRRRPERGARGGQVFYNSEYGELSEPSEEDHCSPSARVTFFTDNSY

[9] = molecular target: LRRK2 (Homo sapiens, UniProt Q5S007); test: IC50 for kinases of potential cross-over; assay type: biochemical
Chain of LRRK2 (Q5S007 whole entry): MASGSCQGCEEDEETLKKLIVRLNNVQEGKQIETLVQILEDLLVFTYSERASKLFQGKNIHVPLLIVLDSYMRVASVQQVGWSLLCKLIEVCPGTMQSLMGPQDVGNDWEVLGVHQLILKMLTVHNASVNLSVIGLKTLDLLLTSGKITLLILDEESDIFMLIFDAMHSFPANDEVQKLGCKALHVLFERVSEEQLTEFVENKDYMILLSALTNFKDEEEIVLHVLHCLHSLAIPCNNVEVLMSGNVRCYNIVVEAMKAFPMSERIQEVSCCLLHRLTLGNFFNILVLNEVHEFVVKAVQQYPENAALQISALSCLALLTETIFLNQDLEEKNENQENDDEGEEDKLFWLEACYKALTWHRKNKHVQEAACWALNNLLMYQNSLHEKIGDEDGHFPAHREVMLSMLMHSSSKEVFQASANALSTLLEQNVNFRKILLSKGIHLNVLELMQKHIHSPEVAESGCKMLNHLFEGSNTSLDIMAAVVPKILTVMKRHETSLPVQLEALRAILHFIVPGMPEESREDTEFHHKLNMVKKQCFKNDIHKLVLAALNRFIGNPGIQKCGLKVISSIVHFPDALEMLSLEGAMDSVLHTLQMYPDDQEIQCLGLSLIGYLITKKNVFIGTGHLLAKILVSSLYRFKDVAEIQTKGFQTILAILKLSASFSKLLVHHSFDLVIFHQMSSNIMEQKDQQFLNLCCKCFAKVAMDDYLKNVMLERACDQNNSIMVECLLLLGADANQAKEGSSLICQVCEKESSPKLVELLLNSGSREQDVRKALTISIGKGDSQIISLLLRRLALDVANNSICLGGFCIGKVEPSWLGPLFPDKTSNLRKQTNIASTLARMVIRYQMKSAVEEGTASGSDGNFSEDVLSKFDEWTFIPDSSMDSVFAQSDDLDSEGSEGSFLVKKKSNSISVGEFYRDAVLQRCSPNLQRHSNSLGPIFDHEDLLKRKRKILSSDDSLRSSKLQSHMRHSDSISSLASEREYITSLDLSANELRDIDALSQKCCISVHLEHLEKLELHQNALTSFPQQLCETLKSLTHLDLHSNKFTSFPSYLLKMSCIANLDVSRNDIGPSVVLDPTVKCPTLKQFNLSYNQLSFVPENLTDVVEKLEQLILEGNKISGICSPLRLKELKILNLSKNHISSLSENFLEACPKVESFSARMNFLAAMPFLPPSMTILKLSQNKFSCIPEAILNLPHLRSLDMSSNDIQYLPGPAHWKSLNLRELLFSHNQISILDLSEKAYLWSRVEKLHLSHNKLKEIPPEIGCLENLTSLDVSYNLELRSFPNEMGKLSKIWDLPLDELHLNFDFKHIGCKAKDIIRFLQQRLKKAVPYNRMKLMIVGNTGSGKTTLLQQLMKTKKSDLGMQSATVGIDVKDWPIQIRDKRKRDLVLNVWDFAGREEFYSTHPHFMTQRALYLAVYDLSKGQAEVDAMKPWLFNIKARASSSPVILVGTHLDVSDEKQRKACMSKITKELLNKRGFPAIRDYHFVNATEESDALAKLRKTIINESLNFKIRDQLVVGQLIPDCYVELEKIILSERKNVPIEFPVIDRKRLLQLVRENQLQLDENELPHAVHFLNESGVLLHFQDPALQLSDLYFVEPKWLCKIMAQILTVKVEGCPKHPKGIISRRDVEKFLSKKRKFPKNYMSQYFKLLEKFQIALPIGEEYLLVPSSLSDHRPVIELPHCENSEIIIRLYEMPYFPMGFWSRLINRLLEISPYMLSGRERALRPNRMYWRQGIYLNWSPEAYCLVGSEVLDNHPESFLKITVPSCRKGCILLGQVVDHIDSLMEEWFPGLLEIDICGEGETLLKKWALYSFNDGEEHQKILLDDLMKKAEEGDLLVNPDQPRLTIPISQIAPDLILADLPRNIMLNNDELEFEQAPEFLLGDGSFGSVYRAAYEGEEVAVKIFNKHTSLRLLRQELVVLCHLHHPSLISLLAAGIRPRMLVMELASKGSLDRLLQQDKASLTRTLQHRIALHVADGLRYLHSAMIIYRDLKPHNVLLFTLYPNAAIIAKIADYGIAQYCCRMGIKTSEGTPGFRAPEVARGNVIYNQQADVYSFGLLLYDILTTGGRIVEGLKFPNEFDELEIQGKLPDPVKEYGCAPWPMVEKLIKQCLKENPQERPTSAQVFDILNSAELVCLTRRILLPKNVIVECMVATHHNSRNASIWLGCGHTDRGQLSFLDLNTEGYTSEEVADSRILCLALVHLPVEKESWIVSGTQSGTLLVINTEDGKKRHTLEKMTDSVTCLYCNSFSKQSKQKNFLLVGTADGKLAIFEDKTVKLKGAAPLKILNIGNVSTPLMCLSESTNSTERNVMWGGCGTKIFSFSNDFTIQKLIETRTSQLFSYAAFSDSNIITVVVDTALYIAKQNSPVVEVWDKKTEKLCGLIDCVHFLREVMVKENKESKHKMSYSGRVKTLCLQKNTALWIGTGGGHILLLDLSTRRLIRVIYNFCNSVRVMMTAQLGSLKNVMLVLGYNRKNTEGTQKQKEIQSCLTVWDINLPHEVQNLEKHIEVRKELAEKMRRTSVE

[10] = test system: Jak1/2; test: Inhibition of IFN-γ-induced STAT phosphorylation in PBMCs; assay type: cell-based; conditions: Homo sapiens, PBMC, read-out: IC50 Mean ± SD
How it was run: (§1)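 Ficoll-isolated human PBMCs, cryopreserved, thawed into RPMI/10% heat-inactivated FBS assay medium, 200,000 cells/well. Serially diluted test compound (final 20 μM to 2 × 10−6 μM) or 0.1% DMSO vehicle preincubated 1 h at 37 °C. Cytokine then added for 5–10 min, followed by 30 min shaking at 4 °C and lysis. Phospho-STAT5/STAT4 by MSD immunoassay, phospho-STAT1 by ELISA. IC50 reported as mean ± SD.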

[11] = test system: Jak2/2; test: Inhibition of GM-CSF-induced STAT phosphorylation in PBMCs; assay type: cell-based, human
How it was run: as §1

[12] = test system: Jak2/TYK2; test: Inhibition of IL-12-induced STAT phosphorylation in PBMCs; assay type: cell-based, human
How it was run: as §1

[13] = Metabolic stability in liver microsomes; assay type: in vitro ADME; conditions: human
How it was run: (§2)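 Test compound from 1 mM DMSO solution preincubated 5 min with dog, human, monkey, rat or minipig liver microsomes. NADPH (10 mM) then added. Reactions stopped at 0, 5, 15 and 30 min with 0.05% formic acid in acetonitrile containing loperamide internal standard. Supernatants analysed by LC-MS/MS; n = 1 per microsome species.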

[14] = Metabolic stability in liver microsomes; assay type: in vitro ADME; conditions: rat
How it was run: as §2

[15] = Metabolic stability in liver microsomes; assay type: in vitro ADME; conditions: mouse
[16] = Metabolic stability in liver microsomes; assay type: in vitro ADME; conditions: dog
How it was run: as §2

[17] = Metabolic stability in liver microsomes; assay type: in vitro ADME; conditions: monkey
How it was run: as §2

[18] = Metabolic stability in liver microsomes; assay type: in vitro ADME; conditions: minipig
How it was run: as §2

[19] = molecular target: CYP1A2 (Homo sapiens, UniProt P05177); test: Cytochrome P450 phenotyping; assay type: in vitro ADME; conditions: recombinant human CYP1A2; with NADPH; 60 minutes; n = 1
How it was run: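 Recombinant human CYPs prepared at CYP1A2 200 nM, CYP2B6/2C8 250 nM, CYP2C9 100 nM, CYP2D6 50 nM. Test compound added as 2 μM DMSO dosing solution on ice. Plate prewarmed, then 8 mM NADPH solution or blank buffer added. Incubation 60 min (1A2, 2B6, 2C8) or 30 min (2C9, 2D6). Stopped with acetonitrile plus internal standard; supernatant by LC-MS/MS; n = 1.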

[20] = molecular target: CYP2C19 (Homo sapiens, UniProt P33261); test: Cytochrome P450 phenotyping; assay type: in vitro ADME; conditions: recombinant human CYP2C19; with NADPH; 60 minutes; n = 1
[21] = test system: Jak1/3; test: IC50 of ATI-1777 for inhibiting Jak1/3 used as plasma reference level; conditions: reference level for plasma concentrations; assay not described
[22] = test system: moderate or severe atopic dermatitis; test: Phase 2a study ATI-1777-AD-201: efficacy; assay type: in vivo, human
How it was run: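 Randomized 1:1, double-blind, vehicle-controlled, 14 US sites; stratified by severity. Adults 18–65 with moderate/severe AD (IGA 3–4, 3–20% BSA). Up to 8 ml 2.0% w/w solution or vehicle applied twice daily for 28 days, 2-week follow-up. mEASI, IGA, BSA assessed days 8, 15, 28; PP-NRS tracked. MMRM, 1-sided tests, full analysis set (23 vs 25).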

[23] = Phase 2a study ATI-1777-AD-201: plasma pharmacokinetics; assay type: in vivo, human
How it was run: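 Participants with moderate/severe AD applied 2% topical solution twice daily for 4 weeks. Plasma test compound measured by sparse sampling, 8 samples per participant. Concentrations expressed relative to the Jak1/3 IC50.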

[24] = Homo sapiens, PBMC, read-out: IC50 Mean ± SD
[25] = day 28, 2% topical solution twice daily, n = 23

**Q.** Which IC50 [1] does the source give for `CCOC(=O)c1cnc2[nH]ccc2c1N[C@@H]1CCCN(C(=O)CC#N)C1` [ATI-1777, ethyl (R)-4-((1-(2-cyanoacetyl)piperidin-3-yl)amino)-1H-pyrrolo[2,3-b]pyridine-5-carboxylate] here?
**A.** 7.1 nM

**Q.** And the IC50 [2]?
**A.** 641 nM

**Q.** What about the “Fold Selectivity” value ([2]; Aurora A vs Jak1 (= 1)) of the same compound?
**A.** 427 fold

**Q.** And the IC50 [3]?
**A.** 127 nM

**Q.** And the “Fold Selectivity” value ([3]; KDR (VEGFR2) vs Jak1 (= 1))?
**A.** 85 fold

**Q.** What about the IC50 [4] of the same compound?
**A.** 351 nM

**Q.** What about the “Fold Selectivity” value ([4]; TXK vs Jak1 (= 1)) of the same compound?
**A.** 234 fold

**Q.** What about the IC50 [5] of the same compound?
**A.** 285 nM

**Q.** What about the “Fold Selectivity” value ([5]; HPK1 (MAP4K1) vs Jak1 (= 1)) of the same compound?
**A.** 190 fold

**Q.** What about the IC50 [6] of the same compound?
**A.** 584 nM

**Q.** What about the “Fold Selectivity” value ([6]; MKNK1/MNK1 vs Jak1 (= 1)) of the same compound?
**A.** 389 fold

**Q.** And the IC50 [7]?
**A.** 1050 nM

**Q.** And the “Fold Selectivity” value ([7]; RSK2 vs Jak1 (= 1))?
**A.** 700 fold

**Q.** What about the IC50 [8] of the same compound?
**A.** 113 nM

**Q.** What about the “Fold Selectivity” value ([8]; FLT4 (VEGFR3) vs Jak1 (= 1)) of the same compound?
**A.** 75 fold

**Q.** And the IC50 [9]?
**A.** 48 nM

**Q.** And the “Fold Selectivity” value ([9]; LRRK2 vs Jak1 (= 1))?
**A.** 32 fold

**Q.** And the IC50 [10]?
**A.** 97 ± 34 nM

**Q.** What about the “Fold Jak1/3” value ([11]; GM-CSF, Jak2/2 vs Jak1/3) of the same compound?
**A.** 41.8 fold

**Q.** What about the IC50 [11, 24] of the same compound?
**A.** 794 ± 121 nM

**Q.** What about the IC50 [12, 24] of the same compound?
**A.** 898 ± 178 nM

**Q.** And the “Fold Jak1/3” value ([12]; IL-12, Jak2/TYK2 vs Jak1/3)?
**A.** 47.3 fold

**Q.** What about the CLint scaled [13] of the same compound?
**A.** 200 mL/min/kg

**Q.** And the microsomal CLint [13]?
**A.** 74 µL/min/mg

**Q.** What about the half-life ([13]; T1/2, Study 1, n = 1) of the same compound?
**A.** 8.71 min

**Q.** And the half-life ([13]; T1/2, Study 2, n = 1)?
**A.** 19 min

**Q.** And the CLint scaled [14]?
**A.** 370 mL/min/kg

**Q.** What about the microsomal CLint [14] of the same compound?
**A.** 52 µL/min/mg

**Q.** What about the half-life ([14]; T1/2, Study 1, n = 1) of the same compound?
**A.** 6.7 min

**Q.** What about the half-life ([14]; T1/2, Study 2, n = 1) of the same compound?
**A.** 27 min

**Q.** And the CLint scaled [15]?
**A.** 3280 mL/min/kg

**Q.** And the half-life [15]?
**A.** 1.66 min

**Q.** What about the CLint scaled [16] of the same compound?
**A.** 198 mL/min/kg

**Q.** What about the microsomal CLint [16] of the same compound?
**A.** 46 µL/min/mg

**Q.** What about the half-life ([16]; T1/2, Study 1, n = 1) of the same compound?
**A.** 17.4 min

**Q.** And the half-life ([16]; T1/2, Study 2, n = 1)?
**A.** 30 min

**Q.** What about the CLint scaled [17] of the same compound?
**A.** 939 mL/min/kg

**Q.** What about the microsomal CLint [17] of the same compound?
**A.** 264 µL/min/mg

**Q.** What about the half-life ([17]; T1/2, Study 1, n = 1) of the same compound?
**A.** 2.16 min

**Q.** What about the half-life ([17]; T1/2, Study 2, n = 1) of the same compound?
**A.** 5 min

**Q.** And the CLint scaled [18]?
**A.** 365 mL/min/kg

**Q.** And the microsomal CLint [18]?
**A.** 295 µL/min/mg

**Q.** And the half-life ([18]; T1/2, Study 1, n = 1)?
**A.** 2.85 min

**Q.** What about the half-life ([18]; T1/2, Study 2, n = 1) of the same compound?
**A.** 5 min

**Q.** And the “Percentage Remaining” value [19]?
**A.** 55.7%

**Q.** And the “Percentage Remaining” value [20]?
**A.** 75.5%

**Q.** And the “IC50 of ATI-1777 for inhibiting Jak1/3” value [21]?
**A.** 0.045 µg/mL

**Q.** And the “least squared means change from baseline of PP-NRS score” value ([22]; SE = 0.548, P = .060 vs vehicle)?
**A.** −2.92

**Q.** And the “BSA affected by AD, change from baseline” value ([22]; day 8)?
**A.** −1.55%

**Q.** What about the “BSA affected by AD, change from baseline” value ([22]; day 15) of the same compound?
**A.** −3.33%

**Q.** And the “participants achieving a 50% reduction in mEASI” value [22, 25]?
**A.** 91.3%

**Q.** And the “participants achieving a 75% reduction in mEASI” value [22, 25]?
**A.** 65.2%

**Q.** And the “BSA affected by AD, change from baseline” value ([22]; day 28, P < .001 vs vehicle)?
**A.** −5.59%

**Q.** What about the “percentage reduction from baseline in mEASI score” value ([22]; day 28, mixed model for repeated measures without imputation, SE = 5.943) of the same compound?
**A.** 78.46%

**Q.** What about the “participants achieving an IGA score of 0 or 1 with ≥2 point improvement” value ([22]; end of treatment period (day 28), P = .131 vs vehicle, n = 23) of the same compound?
**A.** 39.1%

**Q.** What about the “all plasma concentrations relative to IC50 for Jak1/3” value ([23]; IC50 45 ng/ml) of the same compound?
**A.** less than half of the IC50

**Q.** And the “plasma concentrations relative to inhibitory concentrations for Jak1/2” value ([23]; all plasma concentrations)?
**A.** below IC10

**Q.** What about the “mean plasma concentration as percentage of the IC50 for Jak1/3” value ([23]; each timepoint, IC50 45 ng/ml) of the same compound?
**A.** < 5%

**Q.** What about the “participants with samples with concentrations >10% of the IC50 for Jak1/3” value ([23]; in vivo) of the same compound?
**A.** Three
